Laboratory results from ChEMBL document CHEMBL5724801, “EUbOPEN Chemogenomics Library - Multiplex” (2024).
Where “and” joins values, the source holds several entries; their conditions need not be identical. Identical values can stand only once.

Tested on: U2OS
Assay: Multiplex assay against U2OS
Assay type: toxicity, cell-based
Settings: human
Procedure, shortened: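 Four dyes were applied at seeding to live cells: Hoechst33342, BioTracker Green Microtubule Cytoskeleton Dye, MitoTracker Red and Annexin V Alexa Fluor 680. Imaging after compound addition used a CQ1 microscope at 37°C and 5% CO2. CellPathfinder machine-learning gating then sorted cells into Hoechst high-intensity objects or normal cells, normal cells into healthy, pyknosed or fragmented nuclei, and pyknosed cells into mitotic or apoptotic, with tubulin, mitochondrial-mass and membrane-permeability phenotypes given as per cents of healthy-nucleus cells.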

[1] = 12 h, 1 µM, compound concentration 1 uM
[2] = 12 h, 10 µM, compound concentration 10 uM
[3] = 24 h, 1 µM, compound concentration 1 uM
[4] = 24 h, 10 µM, compound concentration 10 uM
[5] = 48 h, 1 µM, compound concentration 1 uM
[6] = 48 h, 10 µM, compound concentration 10 uM

## CC(C)[C@H](C(=O)Nc1ccc(C(=O)NO)cc1)c1ccccc1 [AR-42]
[1]
  Population Apoptotic (%): 27.71% and 34.88%
  Population Fragmented Nuclei (%): 2.59% and 3.95%
  Population Healthy Nuclei (%): 77.88% and 71.75%
  Population Hoechst High Intensity Objects (%): 0%
  Population Membrane Permeable-Phenotype (%): 0.6% and 1.57%
  Population Mitochondria Different-Phenotype (%): 0.3% and 7.87%
  Population Mitotic Cells (%): 72.29% and 65.12%
  Population Normal (%): 100%
  Population Pyknosed Nuclei (%): 19.53% and 24.29%
  Population Tubulin-Different-Phenotype (%): 0.6% and 0%
  Total Cell Count: 425 and 177
[2]
  Population Apoptotic (%): 22.08% and 11.11%
  Population Fragmented Nuclei (%): 2.31% and 1.96%
  Population Healthy Nuclei (%): 75.5% and 80.39%
  Population Hoechst High Intensity Objects (%): 0%
  Population Membrane Permeable-Phenotype (%): 0.38% and 3.25%
  Population Mitochondria Different-Phenotype (%): 0% and 2.44%
  Population Mitotic Cells (%): 77.92% and 88.89%
  Population Normal (%): 100%
  Population Pyknosed Nuclei (%): 22.19% and 17.65%
  Population Tubulin-Different-Phenotype (%): 0.76% and 0.81%
  Total Cell Count: 347 and 153
[3]
  Population Apoptotic (%): 34.74% and 52.56%
  Population Fragmented Nuclei (%): 5.86% and 12.17%
  Population Healthy Nuclei (%): 51.35% and 46.56%
  Population Hoechst High Intensity Objects (%): 0%
  Population Membrane Permeable-Phenotype (%): 1.75% and 5.68%
  Population Mitochondria Different-Phenotype (%): 0% and 5.68%
  Population Mitotic Cells (%): 65.26% and 47.44%
  Population Normal (%): 100%
  Population Pyknosed Nuclei (%): 42.79% and 41.27%
  Population Tubulin-Different-Phenotype (%): 4.82% and 3.41%
  Total Cell Count: 444 and 189
[4]
  Population Apoptotic (%): 38.59% and 30.67%
  Population Fragmented Nuclei (%): 5.97% and 3.36%
  Population Healthy Nuclei (%): 39.1% and 46.31%
  Population Hoechst High Intensity Objects (%): 0%
  Population Membrane Permeable-Phenotype (%): 3.82% and 5.8%
  Population Mitochondria Different-Phenotype (%): 0% and 2.9%
  Population Mitotic Cells (%): 61.41% and 69.33%
  Population Normal (%): 100%
  Population Pyknosed Nuclei (%): 54.93% and 50.34%
  Population Tubulin-Different-Phenotype (%): 6.87% and 8.7%
  Total Cell Count: 335 and 149
[5]
  Population Apoptotic (%): 73.08% and 85.05%
  Population Fragmented Nuclei (%): 10.42% and 6.52%
  Population Healthy Nuclei (%): 25.06% and 35.33%
  Population Hoechst High Intensity Objects (%): 0.25% and 0%
  Population Membrane Permeable-Phenotype (%): 14.85% and 23.08%
  Population Mitochondria Different-Phenotype (%): 0% and 10.77%
  Population Mitotic Cells (%): 26.92% and 14.95%
  Population Normal (%): 99.75% and 100%
  Population Pyknosed Nuclei (%): 64.52% and 58.15%
  Population Tubulin-Different-Phenotype (%): 30.69% and 30.77%
  Total Cell Count: 404 and 184
[6]
  Population Apoptotic (%): 83.05% and 91.57%
  Population Fragmented Nuclei (%): 2.34% and 3.4%
  Population Healthy Nuclei (%): 38.46% and 40.14%
  Population Hoechst High Intensity Objects (%): 0% and 0.68%
  Population Membrane Permeable-Phenotype (%): 18.26% and 44.07%
  Population Mitochondria Different-Phenotype (%): 0% and 1.69%
  Population Mitotic Cells (%): 16.95% and 8.43%
  Population Normal (%): 100% and 99.32%
  Population Pyknosed Nuclei (%): 59.2% and 56.46%
  Population Tubulin-Different-Phenotype (%): 34.78% and 18.64%
  Total Cell Count: 299 and 148

## COc1cc(N2CCN(C)CC2)ccc1Nc1nccc(-c2cn(C)c3cnccc23)n1
[1]
  Population Apoptotic (%): 42.42% and 21.43%
  Population Fragmented Nuclei (%): 1.36% and 2.74%
  Population Healthy Nuclei (%): 89.7% and 78.08%
  Population Hoechst High Intensity Objects (%): 0.27% and 0%
  Population Membrane Permeable-Phenotype (%): 5.14% and 14.04%
  Population Mitotic Cells (%): 57.58% and 78.57%
  Population Normal (%): 99.73% and 100%
  Population Pyknosed Nuclei (%): 8.94% and 19.18%
  Population Tubulin-Different-Phenotype (%): 5.14% and 4.39%
  Total Cell Count: 370 and 146
[2]
  Population Apoptotic (%): 48.67% and 23.94%
  Population Fragmented Nuclei (%): 6.32% and 4.8%
  Population Healthy Nuclei (%): 61.21% and 38.4%
  Population Hoechst High Intensity Objects (%): 0%
  Population Membrane Permeable-Phenotype (%): 33.33% and 66.67%
  Population Mitotic Cells (%): 51.33% and 76.06%
  Population Normal (%): 100%
  Population Pyknosed Nuclei (%): 32.47% and 56.8%
  Population Tubulin-Different-Phenotype (%): 60.56% and 58.33%
  Total Cell Count: 348 and 125
[3]
  Population Apoptotic (%): 46.67% and 20.69%
  Population Fragmented Nuclei (%): 0.88% and 3.53%
  Population Healthy Nuclei (%): 89.18% and 79.41%
  Population Hoechst High Intensity Objects (%): 0%
  Population Membrane Permeable-Phenotype (%): 3.96% and 9.63%
  Population Mitotic Cells (%): 53.33% and 79.31%
  Population Normal (%): 100%
  Population Pyknosed Nuclei (%): 9.93% and 17.06%
  Population Tubulin-Different-Phenotype (%): 3.71% and 5.19%
  Total Cell Count: 453 and 170
[4]
  Population Apoptotic (%): 79.82% and 63.75%
  Population Fragmented Nuclei (%): 10.27% and 17.39%
  Population Healthy Nuclei (%): 55.29% and 24.64%
  Population Hoechst High Intensity Objects (%): 0%
  Population Membrane Permeable-Phenotype (%): 25.68% and 44.12%
  Population Mitotic Cells (%): 20.18% and 36.25%
  Population Normal (%): 100%
  Population Pyknosed Nuclei (%): 34.44% and 57.97%
  Population Tubulin-Different-Phenotype (%): 53.55% and 44.12%
  Total Cell Count: 331 and 138
[5]
  Population Apoptotic (%): 46.51% and 48.94%
  Population Fragmented Nuclei (%): 1.87% and 5.31%
  Population Healthy Nuclei (%): 87.42% and 75.51%
  Population Hoechst High Intensity Objects (%): 0%
  Population Membrane Permeable-Phenotype (%): 1.42% and 4.86%
  Population Mitotic Cells (%): 53.49% and 51.06%
  Population Normal (%): 100%
  Population Pyknosed Nuclei (%): 10.71% and 19.18%
  Population Tubulin-Different-Phenotype (%): 2.14% and 3.78%
[6]
  Population Apoptotic (%): 82.73% and 95.65%
  Population Fragmented Nuclei (%): 15.62% and 15.79%
  Population Hoechst High Intensity Objects (%): 0%
  Population Membrane Permeable-Phenotype (%): 15.15% and 25%
  Population Normal (%): 100%
  Population Pyknosed Nuclei (%): 30.14% and 69.17%
  Population Tubulin-Different-Phenotype (%): 53.54% and 40%
  Total Cell Count: 365 and 133

## CN1CC[C@@]23CCCC[C@@H]2[C@@H]1Cc1ccc(O)cc13.O=C(O)C(O)C(O)C(=O)O
[1]
  Population Apoptotic (%): 38.64% and 62.96%
  Population Fragmented Nuclei (%): 1.53% and 2.17%
  Population Healthy Nuclei (%): 88.86% and 78.26%
  Population Hoechst High Intensity Objects (%): 1.51% and 0%
  Population Membrane Permeable-Phenotype (%): 1.23% and 1.85%
  Population Mitochondria Different-Phenotype (%): 0% and 11.11%
  Population Mitotic Cells (%): 61.36% and 37.04%
  Population Normal (%): 98.49% and 100%
  Population Pyknosed Nuclei (%): 9.61% and 19.57%
  Population Tubulin-Different-Phenotype (%): 0%
[2]
  Population Apoptotic (%): 33.33% and 60%
  Population Healthy Nuclei (%): 88.89% and 58.2%
  Population Hoechst High Intensity Objects (%): 0%
  Population Membrane Permeable-Phenotype (%): 1.19% and 4.7%
  Population Mitochondria Different-Phenotype (%): 0.89% and 6.71%
  Population Mitotic Cells (%): 66.67% and 40%
  Population Normal (%): 100%
  Population Pyknosed Nuclei (%): 9.52% and 5.86%
  Population Tubulin-Different-Phenotype (%): 1.49% and 0.67%
  Total Cell Count: 378 and 256
[3]
  Population Apoptotic (%): 53.33% and 66.67%
  Population Fragmented Nuclei (%): 1.7% and 1.75%
  Population Healthy Nuclei (%): 91.36% and 85.96%
  Population Hoechst High Intensity Objects (%): 1.22% and 0%
  Population Membrane Permeable-Phenotype (%): 0.68% and 2.72%
  Population Mitotic Cells (%): 46.67% and 33.33%
  Population Normal (%): 98.78% and 100%
  Population Pyknosed Nuclei (%): 6.94% and 12.28%
  Population Tubulin-Different-Phenotype (%): 0.51% and 0.68%
[4]
  Population Apoptotic (%): 32.2% and 38.89%
  Population Healthy Nuclei (%): 87.76% and 63.54%
  Population Hoechst High Intensity Objects (%): 0%
  Population Membrane Permeable-Phenotype (%): 1.07% and 3.28%
  Population Mitochondria Different-Phenotype (%): 0.43% and 3.83%
  Population Mitotic Cells (%): 67.8% and 61.11%
  Population Normal (%): 100%
  Population Pyknosed Nuclei (%): 11.11% and 6.25%
  Population Tubulin-Different-Phenotype (%): 1.07% and 1.09%
  Total Cell Count: 531 and 288
[5]
  Population Apoptotic (%): 45.92% and 51.61%
  Population Fragmented Nuclei (%): 4.22% and 1.42%
  Population Healthy Nuclei (%): 87.82% and 87.54%
  Population Hoechst High Intensity Objects (%): 0.88% and 0%
  Population Membrane Permeable-Phenotype (%): 0.55% and 2.44%
  Population Mitochondria Different-Phenotype (%): 0.09% and 6.91%
  Population Mitotic Cells (%): 54.08% and 48.39%
  Population Normal (%): 99.12% and 100%
  Population Pyknosed Nuclei (%): 7.95% and 11.03%
  Population Tubulin-Different-Phenotype (%): 0.37% and 1.22%
[6]
  Population Apoptotic (%): 45.36% and 57.14%
  Population Healthy Nuclei (%): 87.24% and 75.39%
  Population Hoechst High Intensity Objects (%): 0.1% and 0%
  Population Membrane Permeable-Phenotype (%): 0.68% and 1.72%
  Population Mitochondria Different-Phenotype (%): 0.34% and 3.09%
  Population Mitotic Cells (%): 54.64% and 42.86%
  Population Normal (%): 99.9% and 100%
  Population Pyknosed Nuclei (%): 9.59% and 7.25%
  Population Tubulin-Different-Phenotype (%): 0.45% and 0.34%
  Total Cell Count: 1012 and 386
